Reference: ChEMBL document CHEMBL1806465, “Synthesis and biological evaluation of 4-nitro-substituted 1,3-diaryltriazenes as a novel class of potent antitumor agents” (Eur J Med Chem, 2011)
Activity calls are given as the source filed them. The calls are words filed in the database; no cut-off is given here.

Tests used:
[1] = Cytotoxicity against cisplatin-resistant human CA3ST cells after 72 hrs by MTT assay; assay type: functional, cell-based
Method in brief: (§1)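 MTT assay: 3000 cells/well seeded, compound added next day, each concentration in quadruplicate, 72 h at 37 °C; medium replaced with 20 µg MTT/well for 4 h, formazan dissolved in DMSO, OD 545 nm. […] Fibroblasts: normal skin fibroblasts from donor, DMEM/10% FBS, used at 32 and 36 population doublings.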

[2] = Cytotoxicity against human Fibroblast cells after 72 hrs by MTT assay; assay type: cell-based; method in brief: as §1
[3] = Therapeutic index, ratio IC50 for cisplatin-resistant human CA3ST cells to IC50 for normal human fibroblasts; assay type: cell-based; conditions: read-out: Ratio IC50
Method in brief: (§2)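 IC50 values came from an MTT assay. Cells were seeded at 3000 per well and dosed the next day, with each concentration in quadruplicate. After 72 h at 37 °C, MTT (20 µg/well) was added for 4 h; formazan was dissolved in DMSO and read at 545 nm. Each experiment was done three times. Normal skin fibroblasts were used at 32 and 36 population doublings. T.I. = tumor-cell IC50 / fibroblast IC50.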

[4] = Therapeutic index, ratio IC50 for human MIAPaCa2 cells to IC50 for normal human fibroblasts; assay type: cell-based, MIA PaCa-2; conditions: MIAPaCa2 cells versus normal human fibroblasts, read-out: Ratio IC50; method in brief: as §2
[5] = Therapeutic index, ratio IC50 for human SW620 cells to IC50 for normal human fibroblasts; assay type: cell-based, SW-620; conditions: SW620 cells versus normal human fibroblasts, read-out: Ratio IC50; method in brief: as §2
[6] = tested on: Nucleic Acid; test: Binding affinity to calf thymus DNA assessed as change in melting temperature at compound to DNA ratio of 0.3; assay type: nucleic-acid assay; conditions: Bos taurus
Method in brief: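 ct-DNA sonicated, filtered, in Na-cacodylate buffer pH 7, I = 0.05 mol dm-3, 2 x 10^-5 mol dm-3 (as phosphate, ε260 = 6600); compound/DNA ratio 0.3. Absorbance at 260 nm followed versus temperature, compound absorbance subtracted, curves normalized. Tm taken from first-derivative maximum, confirmed by tangent method; ΔTm = Tm(complex) − Tm(free DNA), mean of ≥2 runs, error ±0.5 °C.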

[7] = tested on: HeLa; test: Cell cycle arrest in human HeLa cells assessed as accumulation at G0/G1 phase at 0.78 uM after 24 hrs by propidium iodide staining -based flow cytometry (reference value: 60.6 %); assay type: functional
Method in brief: (§3)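 HeLa seeded at 100 000 cells/well, treated next day with 0.78, 7 or 21 µM for 24, 48 or 72 h. Adherent plus floating cells collected, PBS-washed, fixed overnight in 70% ethanol at −20 °C, RNase A 30 µg/ml 1 h RT, propidium iodide 16.7 µg/ml 30 min dark; DNA content by flow cytometry, phase percentages including subG1 reported.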

[8] = tested on: HeLa; test: Cell cycle arrest in human HeLa cells assessed as accumulation at S phase at 0.78 uM after 24 hrs by propidium iodide staining -based flow cytometry (reference value: 27.7 %); assay type: functional; method in brief: as §3
[9] = tested on: HeLa; test: Cell cycle arrest in human HeLa cells assessed as accumulation at S phase at 21 uM after 24 hrs by propidium iodide staining -based flow cytometry(reference value: 27.7 %); assay type: functional; method in brief: as §3
[10] = tested on: HeLa; test: Cell cycle arrest in human HeLa cells assessed as accumulation at G2/M phase at 0.78 uM after 24 hrs by propidium iodide staining -based flow cytometry (reference value: 11.7 %); assay type: functional; method in brief: as §3
[11] = tested on: HeLa; test: Cell cycle arrest in human HeLa cells assessed as accumulation at subG1 phase at 0.78 uM after 24 hrs by propidium iodide staining -based flow cytometry (reference value: 9.4 %); assay type: functional; method in brief: as §3
[12] = tested on: HeLa; test: Cell cycle arrest in human HeLa cells assessed as accumulation at subG1 phase at 21 uM after 24 hrs by propidium iodide staining -based flow cytometry (reference value: 9.4 %); assay type: functional; method in brief: as §3
[13] = tested on: HeLa; test: Cell cycle arrest in human HeLa cells assessed as accumulation at G0/G1 phase at 21 uM after 48 hrs by propidium iodide staining -based flow cytometry (reference value: 63.8 %); assay type: functional; method in brief: as §3
[14] = tested on: HeLa; test: Cell cycle arrest in human HeLa cells assessed as accumulation at S phase at 7 uM after 48 hrs by propidium iodide staining -based flow cytometry (reference value: 26.3 %); assay type: functional; method in brief: as §3
[15] = tested on: HeLa; test: Cell cycle arrest in human HeLa cells assessed as accumulation at subG1 phase at 0.78 uM after 48 hrs by propidium iodide staining -based flow cytometry (reference value: 8.5 %); assay type: functional; method in brief: as §3
[16] = tested on: HeLa; test: Cell cycle arrest in human HeLa cells assessed as accumulation at G0/G1 phase at 7 uM after 72 hrs by propidium iodide staining -based flow cytometry (reference value: 66.9 %); assay type: functional; method in brief: as §3
[17] = tested on: HeLa; test: Cell cycle arrest in human HeLa cells assessed as accumulation at G0/G1 phase at 21 uM after 72 hrs by propidium iodide staining -based flow cytometry (reference value: 66.9 %); assay type: functional; method in brief: as §3
[18] = tested on: HeLa; test: Cell cycle arrest in human HeLa cells assessed as accumulation at G2/M phase at 0.78 uM after 72 hrs by propidium iodide staining -based flow cytometry (reference value: 9.7 %); assay type: functional; method in brief: as §3
[19] = tested on: HeLa; test: Cell cycle arrest in human HeLa cells assessed as accumulation at subG1 phase at 0.78 uM after 72 hrs by propidium iodide staining -based flow cytometry (reference value: 7.2 %); assay type: functional; method in brief: as §3
[20] = tested on: HeLa; test: Cell cycle arrest in human HeLa cells assessed as accumulation at subG1 phase at 21 uM after 72 hrs by propidium iodide staining -based flow cytometry (reference value: 7.2 %); assay type: functional; method in brief: as §3
[21] = tested on: HeLa; test: Induction of CHOP expression in human HeLa cells at 7 uM up to 8 hrs by Western blot analysis; assay type: functional, cell-based
Method in brief: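 Log-phase HeLa exposed to a concentration series for 48 h, or to 7 µM over a time course. Extracts resolved on 10% SDS gels, blotted to nitrocellulose, blocked 5% milk; anti-CHOP 1:1000 in 5% BSA overnight at 4 °C, HRP secondary 1:5000 2 h RT, ECL detection; ERK2 reprobe as loading control.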

[22] = tested on: HeLa; test: Induction of Grp78 expression in human HeLa cells at 7 uM after 16 to 48 hrs by Western blot analysis; assay type: functional, cell-based
Method in brief: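 Logarithmically growing HeLa cells were exposed to varying concentrations for 48 h, or to 7 µM for varying times. Cell extracts were run on 10% SDS gels and transferred to nitrocellulose. Membranes were blocked in 5% milk and probed with anti-Grp78 (1:1000, overnight, 4 °C), then an HRP secondary (1:5000, 2 h, RT). Detection was by ECL, with ERK2 reprobing as the loading control.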

[23] = tested on: HeLa; test: Induction of apoptotis in human HeLa cells assessed as cleavage of procaspase 9 at 7 uM after 48 hrs by Western blot analysis; assay type: functional, cell-based
Method in brief: (§4)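 HeLa cells were treated for 48 h at 7 µM and analysed by Western blot (10% SDS gels, nitrocellulose, HRP secondary, ECL, ERK2 loading control) for cleavage of apoptotic proteins. Antibodies: anti-PARP 1:4000; anti-caspase-3 and anti-caspase-8 1:1000; rabbit polyclonal anti-caspase-9 1:1000.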

[24] = tested on: HeLa; test: Induction of apoptotis in human HeLa cells assessed as cleavage of procaspase 3 at 7 uM after 48 hrs by Western blot analysis; assay type: functional, cell-based; method in brief: as §4
[25] = Stability of the compound in DMSO after 26.25 hrs by LC/MS/MS analysis in presence of 10% FBS; assay type: physicochemical; conditions: cattle, DMSO with 10% FBS; read-out: Stability

CC(=O)N(/N=N/c1ccc([N+](=O)[O-])cc1Cl)c1ccc([N+](=O)[O-])cc1Cl
IC50 [1]: 0.63 µM
IC50 [2]: 14 µM
selectivity ratio [3]: 0.045
selectivity ratio [4]: 0.037
selectivity ratio [5]: 0.032
Activity [6]: inactive
Activity [7]: 74.4%
Activity [8]: 15.1%
Activity [9]: 20.2%
Activity [10]: 10.5%
Activity [11]: 8.7%
Activity [12]: 16.4%
Activity [13]: 73%
Activity [14]: 14.2%
Activity [15]: 15.8%
Activity [16]: 77.1%
Activity [17]: 79%
Activity [18]: 8.4%
Activity [19]: 17.6%
Activity [20]: 80.2%
Activity [21]: inactive
Activity [22]: Active
Activity [23]: Active
Activity [24]: Active
remaining at 26.25 h [25]: 57%
